Hits are enriched below; roughly 0.81% of the tested compounds scored in any of these assays.
Redox H2O2 prof: compounds producing H2O2 with reducing agent – biochemical, NIH compound library profiling, artefact control for MLSCN library redox annotation, primary screen. DTT-dependent redox cycling H2O2, phenol red/HRP absorbance; 100% = 100 µM peroxide control, 0% = buffer. activation, % at 10 µM. hit rate 0.03% among 200,000. AID 878;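 active = activation of at least 50% relative to the plate's high and low controls in the primary single-dose screen; inactive = activation below 50%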;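 also: compound incubated with DTT at 0.8 mM final as the reducing agent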
Rad51 HR inh: blocks human Rad51 in homologous recombination | Q06609 | AID 1385 | inhibition, % at 10 µM | hit rate 0.085% among 200,000 | hRad51 DNA strand exchange, fluorescence dequenching;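 active = inhibition above 40% at the single screening dose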;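 also: 0% = DMSO control wells and 100% = blanks with heterologous ssDNA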
Target sequence (Q06609 whole entry, looked up): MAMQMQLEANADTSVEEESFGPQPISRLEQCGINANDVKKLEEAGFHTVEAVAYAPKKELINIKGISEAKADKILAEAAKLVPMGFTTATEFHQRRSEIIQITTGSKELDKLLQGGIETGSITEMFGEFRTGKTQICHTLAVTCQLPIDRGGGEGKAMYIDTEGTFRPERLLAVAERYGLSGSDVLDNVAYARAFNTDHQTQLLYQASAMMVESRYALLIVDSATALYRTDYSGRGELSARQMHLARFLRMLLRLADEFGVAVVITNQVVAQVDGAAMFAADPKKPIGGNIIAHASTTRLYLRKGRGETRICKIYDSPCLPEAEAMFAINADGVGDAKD
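Read-out basis: percent inhibition relative to plate controls and blanks / Assay system: human Rad51 nucleoprotein filaments preassembled on unlabelled ssDNA / Timing: filaments 15 min 37 °C, then compound 30 min / Control set: per-plate controls and blanks / Technique: fluorescence dequenching at 485/520 nm / Compound: 10 µM final, single point / Also added: Fluorescein- and BHQ1-tagged 47-mer duplex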
Calpain2 inh: calpain II (pig) inhibition | hit rate 0.37% among 220,000 | AID 1236 | purified calpain II, fluorogenic peptide substrate, 30 min | inhibition, % at 16 µM;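 active = inhibition above about 50%, limit read from the data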
Pf gametocyte: kills late stage P. falciparum gametocytes; P. falciparum stage V gametocytes, ATP luminescence, 24 h; inhibition, % at 10.9 µM; hit rate 0.065% among 150,000; AID 743093;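 active = inhibition above the mean plus 3 SD of compounds within the control limits, set per campaign, cut at about 38% in these data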;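 also: 0% = DMSO wells and 100% = medium only without gametocytes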
HMGR II inh: E. faecalis class II HMG-CoA reductase inhibition. AID 1066. hit rate 0.41% among 190,000. purified E. faecalis HMGR, NADPH absorbance 340 nm kinetic. inhibition, % at 10 µM;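 active = inhibition above a set limit, the median over all tested compounds plus 3 SD, cut at about 9.5% in these data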;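 also: enzyme runs in reverse so mevalonate oxidation gives rising NADPH absorbance; 0% = complete reaction with DMSO and 100% = background rate lacking mevalonate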
PKD1 kinase inh: blocks activity of human protein kinase D1. AID 797. inhibition, % (test concentration not listed). PKD1 kinase fluorescence polarization assay. hit rate 0.056% among 200,000; in the data active = inhibition above about 50%
* marks the source's active call; other numbers are inactive results; x = no result shown.

SMILES	Redox H2O2 prof	Rad51 HR inh	Calpain2 inh	Pf gametocyte	HMGR II inh	PKD1 kinase inh
Cc1ccc(S(=O)(=O)ON2C(=O)c3ccccc3C2=O)c(C)c1	0	0	-11	-4	17*	-5
O=c1cc(N2CCCCC2)c(-c2ccccc2)nn1Cc1ccc(Cl)cc1Cl	-7	4	54*	-13	-4	-4
Cc1nc(Nc2nc3ccccc3o2)nc(C)c1C	-1	x	8	-17	0	0
Cc1nc2c(-c3ccc(F)cc3)cnn2c2c1CCC2	-1	22	-235	-27	-13	-5
COc1cc(C2OCC3C(c4ccc(OC5OC(CO)C(O)C(O)C5O)c(OC)c4)OCC23)ccc1O (stereo unspecified)	0	0	1	x	1	10
CC(C)(C)c1ccc(CNc2ccc([N+](=O)[O-])cn2)cc1	0	2	79*	-15	-5	7
O=C(Nc1ccc(Nc2ccccc2)cc1)c1ccccc1	x	x	x	10	x	x
O=C(Nc1ccc(N2CCCC2)c(Cl)c1)c1ccc2c(c1)OCCO2	1	12	10	x	9.6*	-5
Cc1ccc(Cn2nnc3c(=O)n(CC(=O)NCc4ccco4)cnc32)cc1	1	-4	-26	19	20*	-6
COc1ccc(C2=NOC(CNC(=S)N3CCOCC3)C2)cc1 (stereo unspecified)	x	-22	8	18	x	x
CC(=O)NC1=NN(C(C)=O)C(c2ccco2)S1 (stereo unspecified)	x	x	-17	-2	x	x
O=C(Nc1nccs1)c1cn(-c2ccccc2)nc1-c1ccncc1	0	10	-96	69*	-2	-11
Brc1ccc(C2=Nn3cnnc3SC2)cc1	x	x	x	-9	x	x
C[C@@H]1CCC[C@]2(O[C@@H](CCO)C[C@@H](O)[C@@H]2O)O1	x	-6	x	3	x	x
O=C(NCCC1=CCCCC1)C(=O)NCC1OCCCN1S(=O)(=O)c1ccc(F)cc1 (stereo unspecified)	-1	x	35	x	-1	14
CCOc1cc(/C=N/NC(N)=O)cc(Br)c1OCC(=O)Nc1cccc2ccccc12	1	122*	-130	6	2	3
CC(=O)Nc1ccc(S(=O)(=O)NCC2CCC(C(=O)NCCC3=CCCCC3)CC2)cc1 (stereo unspecified)	0	x	52*	7	2	-6
O=C(CC(=O)NN=C1CCCCCC1)NCc1cccnc1	0	-49	11	8	15*	-5
Cc1cc(C)c(S(C)(=O)=O)c(Oc2ccc(F)cc2)n1	-7	x	13	x	10*	-1
CC(C)Nc1ccc(Nc2ccnc3cc4ccccc4cc23)cc1	x	46*	-1	5	x	x
COc1cc(NC(=O)c2cccnc2SC)cc(OC)c1OC	-3	-2	-2	15	13*	-2
COc1ccccc1S(=O)(=O)Cc1ccc(C(=O)NCCN2CCCCCC2)o1	0	0	-3	x	10*	-3
CCOC(=O)C1CCCN(CC(=O)NC2=Nc3ccccc3N=C(C)C2c2ccccc2)C1 (stereo unspecified)	1	-3	24	x	-1	4
O=C(NCc1ccccc1)C1(c2cccc(F)c2)CCCC1	0	0	37	x	-7	2
C=CCN(CC=C)CCOc1cc(C)ccc1[N+](=O)[O-]	-1	42*	1	-6	-7	-1
SMILES	Redox H2O2 prof	Rad51 HR inh	Calpain2 inh	Pf gametocyte	HMGR II inh	PKD1 kinase inh
OCCNc1nc(Nc2ccccc2O)nc(N2CCCC2)n1	x	4	x	x	x	x
CC(=O)c1cccc(NC(=O)c2c(F)c(F)c(F)c(F)c2F)c1	-1	-9	51*	x	-1	4
CC(NC(=O)CCCCCN1C(=O)c2ccccc2C1=O)c1ccc2c(c1)CCCC2 (stereo unspecified)	1	-4	57*	0	-3	-4
COC(=O)/C(=C\Nc1cccc(Cl)c1C)c1ncc(C(F)(F)F)cc1Cl	0	79*	14	15	-10	-3
C/C(=N/NC(=O)CNC(=O)c1cccs1)c1ccco1	x	7	-25	-15	x	x
N=c1c2c3c(sc2ncn1Nc1ccccc1)CCC3	x	-4	-4	2	x	x
CC(C)Cn1c(N)c(C(=O)COC(=O)/C=C/c2cccs2)c(=O)n(C)c1=O	x	19	53*	1	x	x
Oc1csc(Cc2nc(-c3ccccc3F)cs2)n1	0	-20	-21	-2	-7	5
Cc1cc(C(=O)O)ccc1-n1c(C)cc(/C=C(/C#N)C(=O)Nc2ccccc2)c1C	6	x	59*	-16	-2	-1
O=C(Nc1ccccc1)OCCOc1ccc(Br)cc1	x	x	x	5	x	x
O=C(COC(=O)c1cc(Cl)ccc1[N+](=O)[O-])Nc1cccc2ccccc12	0	-5	11	0	1	1
CCOC(=O)c1sc(N/N=C/c2cccc(C)c2)nc1C	-1	0	-7	x	-1	-18
COc1cc(C(=O)Nc2cccc(NC(=O)c3cccs3)c2)cc(OC)c1OC	x	x	x	-3	x	x
N=c1c2ccccc2nc2n1CCCCCCCCCCC2	x	x	x	-1	x	x
Cc1ccc2c(c1)c1nnc(SCC(=O)Nc3ccc(N(C)C)cc3)nc1n2CC(=O)O	x	x	x	3	x	x
O=C(CCCCCCN1C(=O)c2ccccc2C1=O)N1CCC(c2ccccc2)C1 (stereo unspecified)	0	3	53*	-4	-3	2
O=C1OC(c2cccs2)=N/C1=C\c1ccc(-c2ccccc2Cl)o1	1	0	-115	x	-3	-5
CCOC(=O)CN(C(=O)CSc1nnc2c(n1)[nH]c1ccc(F)cc12)c1ccccc1	0	0	59*	x	-3	-4
COc1ccc2cc(C#N)c(SCC(=O)NNC(=O)Cc3ccccc3)nc2c1	-5	-7	-68	5	-5	-12
COC(=O)c1ccccc1NC(=O)C1COc2ccccc2O1 (stereo unspecified)	1	-7	11	7	1	-5
CN(C)c1ccc2c3c(ccc(N(C)C)c13)COC2	1	x	-29	-6	15*	2
Cc1nc2c([nH]1)C1(CCN(Cc3ccccc3)CC1)C(C#N)=C(N)O2	0	-18	1	7	17*	2
O=C(Cc1csc(-c2ccccc2)n1)NCc1cccs1	0	-4	-7	0	11*	-8
COc1ccc(NC(=O)Cn2cc(C(=O)c3ccco3)c3ccccc32)cc1	2	6	4	-15	0	-3
COc1cc2c(cc1OC)CN(C(C)C(=O)N1CCc3ccccc31)CC2 (stereo unspecified)	1	9	-60	x	19*	-3
COC(=O)c1c(N2C(=O)[C@H]3[C@@H](C2=O)[C@]2(C(=O)Nc4c(C)cc(C)cc42)N2CCC[C@@H]32)sc(C)c1C	0	-9	-134	x	1	-6

Screens: PubChem BioAssay, several laboratories
